# Screening results deposited in PubChem by several laboratories.
# Sampled rows, rich in hits. Any-hit rate of the full collection: about 1.6%.
# PKA-R2B act: activators of human PKA-R2B complex | PKA-R2B holoenzyme dissociation, Cy5-IP20 fluorescence polarization; R2B truncated from residue 108, S112A mutant; 0% DMSO only, 100% 113 µM cGMP | activation, % at 11.4 µM | 340,000 compounds, 0.079% hits;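 active = activation above a cutoff set at the mean over all compounds plus 3 SD, cut at about 18% in these data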;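 note: higher means more holoenzyme dissociation and a rise in polarization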
# HKDC1 inh: HKDC1 (human) hexokinase inhibition | Q2TB90 | recombinant HKDC1, G6PDH/diaphorase resazurin coupled fluorescence | inhibition, % at 20 µM | 340,000 compounds, 0.16% hits | AID 493160;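 active = inhibition above about 35% when tested at 20 µM, limit read from the data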
# Target sequence (Q2TB90 whole entry, looked up): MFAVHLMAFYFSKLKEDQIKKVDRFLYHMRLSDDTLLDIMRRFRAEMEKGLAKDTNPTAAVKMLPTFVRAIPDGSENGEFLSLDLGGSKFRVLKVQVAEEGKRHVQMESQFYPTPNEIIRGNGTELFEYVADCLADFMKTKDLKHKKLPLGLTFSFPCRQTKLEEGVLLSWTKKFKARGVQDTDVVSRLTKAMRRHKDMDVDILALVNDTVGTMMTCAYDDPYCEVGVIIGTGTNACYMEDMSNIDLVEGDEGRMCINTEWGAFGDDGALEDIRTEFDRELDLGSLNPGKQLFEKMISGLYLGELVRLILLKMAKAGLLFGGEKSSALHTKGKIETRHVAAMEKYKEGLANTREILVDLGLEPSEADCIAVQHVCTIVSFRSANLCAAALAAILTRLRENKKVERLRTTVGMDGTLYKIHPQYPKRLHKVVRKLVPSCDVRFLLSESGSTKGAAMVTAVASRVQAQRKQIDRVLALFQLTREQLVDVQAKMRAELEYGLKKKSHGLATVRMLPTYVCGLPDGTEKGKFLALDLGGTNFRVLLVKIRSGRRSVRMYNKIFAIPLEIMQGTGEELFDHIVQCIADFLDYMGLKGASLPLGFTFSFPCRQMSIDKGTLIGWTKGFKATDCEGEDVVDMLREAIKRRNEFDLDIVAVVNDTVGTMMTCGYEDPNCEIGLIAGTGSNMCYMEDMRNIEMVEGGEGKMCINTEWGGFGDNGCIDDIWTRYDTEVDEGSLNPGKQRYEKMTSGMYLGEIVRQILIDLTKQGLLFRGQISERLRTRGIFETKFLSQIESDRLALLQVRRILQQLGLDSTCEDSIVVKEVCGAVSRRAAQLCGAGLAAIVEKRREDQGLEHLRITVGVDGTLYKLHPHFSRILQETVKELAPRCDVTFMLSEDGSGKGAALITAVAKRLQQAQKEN
#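 Assay system – recombinant HKDC1 (HK5) hexokinase enzyme, produced in-house · Input – HKDC1 at 5 µg/mL · Reagent – glucose plus 1 mM ATP as hexokinase substrates · Timing – 90 min reaction incubation at room temperature, dark · Measured by – G6PDH/diaphorase-coupled fluorescence, 1 mM NADP, 100 µM resazurin, 525/613 nm · Benchmarks – DMSO-enzyme wells negative, buffer-substituted wells positive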
# PKA-R1A act: activates the PKA-R1A holoenzyme complex; P00514+P68181; 340,000 compounds, 0.083% hits; PKA-R1A dissociation, Cy5-IP20 fluorescence polarization; scaled: DMSO 0%, 113 µM cGMP 100%; activation, % at 11.4 µM; AID 504707;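 active = percent activation above the mean of all tested compounds plus 3 SD, cut at about 19% in these data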;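 note: higher means more PKAc released from R1A so a rise in polarization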
# T cell modulator: T cell immune modulators affecting CD8 T cell-vesicle binding. AID 2052. response (vesicle binding), % at 7 µM. 330,000 compounds, 0.068% hits. 2C CD8+ T cell-vesicle binding, flow cytometry; stronger effect = lower value;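 active = response, share of CD8 T cells binding vesicles, and their 90th percentile fluorescence all below set limits, cut at about 80% in these data, passing the limit was not always enough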;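 note: values below 100% mean blocked vesicle binding to the CD8+ T cells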
#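 material = purified 2C TCR transgenic mouse naive CD8+ T cells | controls = Unloaded micro-vesicles (low), QL9 vesicles with 0.7% DMSO (high) | detection = cytometric PE anti-B7-1 and Alexa647 anti-CD8 signals after 1% paraformaldehyde fixation | incubation = binding step 1.5 h, 37 °C, antibody labelling 20 min, ice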
# ATG4B inhibitor: blocks human ATG4B protease cleavage of LC3 substrate. 340,000 compounds, 0.51% hits. Q9Y4P1. ATG4B cleavage of LC3-PLA2, NBD-HPC fluorescence, 1 h. AID 504462. inhibition, % at 8.33 µM; in the data active = inhibition above about 40%
# PfG6PD inh: PfG6PD (Plasmodium falciparum) enzyme inhibition; PfGluPho enzyme, NADPH resazurin-diaphorase fluorescence; 350,000 compounds, 0.78% hits; inhibition, % at 20 µM;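 active = inhibition reaching at least a set limit at 20 µM in the primary screen, cut at about 59% in these data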
# PfGluPho conf: PfG6PD inhibition, single-dose confirmed; shares compounds with PfG6PD inh; recombinant PfGluPho, NADPH-diaphorase-resazurin fluorescence; inhibition, % at 20 µM; 2,400 compounds, 34% hits; AID 504753;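 active = inhibition of at least 50% at 20 µM in any single replicate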
# Diaphorase 10uM: inhibits diaphorase or oxidizes, flagging false PfG6PD hits; 820 compounds, 39% hits; diaphorase-coupled resazurin reduction, fluorescence, NADPH 10 uM; shares compounds with PfG6PD inh; inhibition, % at 20 µM; AID 504862;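 active = average inhibition reaching 50% or more with the compound at 20 µM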;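 note: resorufin red fluorescence formed as diaphorase reduces resazurin using NADPH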
# Diaphorase 30uM: inhibits diaphorase or oxidizes, flagging false PfG6PD hits | shares compounds with PfG6PD inh | Diaphorase/resazurin coupled assay, resorufin fluorescence, 30 uM NADPH | inhibition, % at 20 µM | 820 compounds, 29% hits;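 active = inhibition averaging 50% or more, tested at 20 µM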
# Hits are given with their value; – = inactive; · = no result given.
SMILES,PKA-R2B act,HKDC1 inh,PKA-R1A act,T cell modulator,ATG4B inhibitor,PfG6PD inh,PfGluPho conf,others
COc1cccc(C=Nc2cc(C(C)C)c(O)cc2C)c1O,–,–,–,·,–,114,67,Diaphorase 10uM=–;Diaphorase 30uM=–
C=CCn1c(SCC(=O)Nc2ccc(F)cc2)nnc1-c1cnccn1,–,–,–,–,–,64.3,–,
C[C@@H]1CN([C@@H](C)CO)C(=O)CCCn2nncc2CO[C@H]1CN(C)C(=O)c1ccc(N2CCN(C)CC2)cc1,–,·,–,·,·,–,·,
CC(NC(=O)COC(=O)c1ccc(CO)cc1)C1CC2CCC1C2 (stereo not drawn),–,–,–,–,–,–,·,
Cc1ccc(/C=C/C(=O)NCC2COc3ccccc3O2)o1 (stereo not drawn),–,–,–,–,–,63,48,Diaphorase 10uM=–;Diaphorase 30uM=–
COc1ccc(-c2cc3ccc(F)cc3cn2)cc1,–,–,–,–,–,68.6,–,
CC1CCCN(S(=O)(=O)c2ccc3oc(=O)ccc3c2)C1 (stereo not drawn),–,–,–,–,–,–,·,
Cc1ccc2nc(SCC(=O)c3ccc(Cl)s3)[nH]c2c1,–,–,–,–,–,61.5,–,
Cc1ccc(S(=O)(=O)N2CCCC2)cc1C(=O)NCCN1CCOCC1,–,–,–,–,–,–,·,
CC1(C)Cc2c(sc3nc4n(-c5ccccc5)c(=O)c(CCC(=O)O)nn4c(=O)c23)CO1,–,–,–,–,–,104.1,91.2,Diaphorase 10uM=–;Diaphorase 30uM=–
CCc1ccc(Nc2n[n+](-c3ccccc3)c(-c3c(Cl)cccc3Cl)s2)cc1,–,–,–,–,–,80,–,
COc1ccc(C(c2sc3nc(C)nn3c2O)N2CCc3ccccc3C2)cc1 (stereo not drawn),–,–,–,–,–,59.1,–,
Cc1nc2ccc(NC3=NCCCCC3)cc2s1,–,–,–,–,–,64.0,–,
COc1ccc(-n2cnc(=S)[nH]c2=S)cc1,–,–,–,·,–,74.5,–,
O=C(NCCn1cc(SCc2ccc(F)cc2)c2ccccc21)c1c(F)cccc1F,–,–,–,–,–,86.1,–,
Clc1ccc2[nH]c3c(c2c1)CNCC3,–,–,–,–,–,–,·,
CC(=O)Nc1ccc(NC(=O)CSc2nnc(NC(=O)c3cccc(F)c3)s2)cc1,–,–,–,–,–,–,·,
Oc1cccc2c(NC(=S)Nc3ccc(OC(F)F)cc3)cccc12,–,–,–,–,–,62,–,
CCn1c(=O)n(CC)c2cc(N3CCCC3)c(NC(=O)c3cccc(C)c3)cc21,–,–,–,–,–,71,84,Diaphorase 10uM=–;Diaphorase 30uM=–
Nc1c(C(=O)OCC2CCCO2)c2nc3ccccc3nc2n1C1CCCC1 (stereo not drawn),–,–,–,–,–,–,–,
Cc1cccc(OCc2nn[nH]n2)c1C,–,–,–,–,–,–,·,
C#CCN1C(=O)C2(OCCO2)c2ccccc21,–,–,–,–,–,–,·,
COc1cc(NCc2ccccc2O)c2ncccc2c1,–,–,–,·,–,65,56,Diaphorase 10uM=–;Diaphorase 30uM=–
N#Cc1ccc(N=c2ssnc2Cl)cc1,–,–,–,–,–,93,56,Diaphorase 10uM=–;Diaphorase 30uM=–
Cc1ccc(C2(SCC(N)C(=O)O)c3ccccc3-c3ccccc32)cc1 (stereo not drawn),–,–,–,·,–,–,·,
SMILES,PKA-R2B act,HKDC1 inh,PKA-R1A act,T cell modulator,ATG4B inhibitor,PfG6PD inh,PfGluPho conf,others
CN1CCN(C(=S)C(=O)Nc2ccc(Br)cc2)CC1,–,–,–,–,–,81.1,74.1,Diaphorase 10uM=–;Diaphorase 30uM=–
O=C1COc2ccc(-c3csc(NCCc4ccccc4)n3)cc2N1,–,–,–,–,–,61,–,
Cc1cc[n+](C2=C([O-])c3ccccc3C(=O)/C2=N\S(=O)(=O)c2cccs2)cc1C,–,–,–,–,–,–,·,
Cc1cccc(OCC(=O)NCC(=O)N/N=C/c2c(C)[nH]c3ccccc23)c1,–,–,–,–,–,63.0,–,
Cc1c(Cl)c([N+](=O)[O-])nn1CCCC(=O)Nc1c(Cl)cccc1Cl,–,–,–,–,–,–,·,
Cc1noc(C)c1COc1ccccc1C(=O)N(C)CC(=O)Nc1ccc(F)c(F)c1F,–,–,–,–,–,–,·,
